Reference: ChEMBL document CHEMBL4346672, “Antimicrobial and KPC/AmpC inhibitory activity of functionalized benzosiloxaboroles” (Eur J Med Chem, 2019)
Converted amounts (≈) assume the structure as drawn. The source made the active and inactive calls. The rule behind the calls is not given here.

Test system: Proteus mirabilis
Assay: Antibacterial activity against Proteus mirabilis ATCC 12453 assessed as diameter of zone inhibition measured after 18 hrs by CLSI disc diffusion method
Assay type: functional
Conditions: not given
Procedure, shortened: (§1)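 Disc diffusion on Mueller-Hinton II agar. Compounds dissolved in DMSO. Strains stored at -80 °C and subcultured twice on tryptic soy agar before testing. Inhibition zones read after 35 °C, 18 h.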

| Structure (SMILES) | diameter of the inhibition zone (DIZ) |
| --- | --- |
| C[Si]1(C)OB(O)c2ccccc21 | inactive |

Test system: Enterococcus faecalis
Assay: Antibacterial activity against Enterococcus faecalis ATCC 29212 measured after 18 hrs by CLSI broth dilution method
Assay type: functional
Conditions: ATCC 29212, 18 h
Procedure, shortened: (§2)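 Broth MIC in Mueller-Hinton II broth following CLSI, compounds dissolved in DMSO. Strains subcultured twice on tryptic soy agar before testing. Growth read after 35 °C, 18 h.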

| MIC [µg/mL] | Structure (SMILES) |
| --- | --- |
| > 200 | C[Si]1(C)OB(O)c2ccccc21 |

Test system: Bordetella bronchiseptica
Assay: Antibacterial activity against Bordetella bronchiseptica ATCC 4617 measured after 18 hrs by CLSI broth dilution method
Assay type: functional
Conditions: ATCC 4617, 18 h
Procedure, shortened: as §2

| MIC [µg/mL] | Structure (SMILES) |
| --- | --- |
| > 200 | C[Si]1(C)OB(O)c2ccccc21 |

Test system: Klebsiella pneumoniae
Assay: Antibacterial activity against Klebsiella pneumoniae ATCC 13883 measured after 18 hrs by CLSI broth dilution method
Assay type: functional
Conditions: ATCC 13883, 18 h
Procedure, shortened: as §2

| MIC [µg/mL] | Structure (SMILES) |
| --- | --- |
| > 200 | C[Si]1(C)OB(O)c2ccccc21 |

Test system: Enterococcus faecium
Assay: Antibacterial activity against Enterococcus faecium ATCC 6057 assessed as diameter of zone inhibition measured after 18 hrs by CLSI disc diffusion method
Assay type: functional
Conditions: not given
Procedure, shortened: as §1

| Structure (SMILES) | diameter of the inhibition zone (DIZ) |
| --- | --- |
| C[Si]1(C)OB(O)c2ccccc21 | inactive |

Test system: Proteus mirabilis
Assay: Antibacterial activity against Proteus mirabilis ATCC 12453 measured after 18 hrs by CLSI broth dilution method
Assay type: functional
Conditions: ATCC 12453, 18 h
Procedure, shortened: as §2

| MIC [µg/mL] | Structure (SMILES) |
| --- | --- |
| > 200 | C[Si]1(C)OB(O)c2ccccc21 |

Test system: Acinetobacter baumannii
Assay: Antibacterial activity against Acinetobacter baumannii ATCC 19606 assessed as diameter of zone inhibition measured after 18 hrs by CLSI disc diffusion method
Assay type: functional
Conditions: not given
Procedure, shortened: as §1

| Structure (SMILES) | diameter of the inhibition zone (DIZ) |
| --- | --- |
| C[Si]1(C)OB(O)c2ccccc21 | inactive |

Test system: Klebsiella pneumoniae
Assay: Antibacterial activity against Klebsiella pneumoniae ATCC 13883 assessed as fold reduction of MIC in presence of efflux pump inhibitor PAbetaN incubated for 18 hrs by broth microdilution method
Assay type: functional
Conditions: not given
Procedure, shortened: (§3)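 MICs determined with and without PAβN at 50 mg/L in Mueller-Hinton broth containing 1 mM MgSO₄. 2-fold serial dilutions per CLSI. Fold change taken from the paired MICs after 35 °C, 18 h.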

| Structure (SMILES) | fold change (FC) |
| --- | --- |
| C[Si]1(C)OB(O)c2ccccc21 | 2 |

Test system: Bacillus subtilis
Assay: Antibacterial activity against Bacillus subtilis ATCC 6633 assessed as diameter of zone inhibition measured after 18 hrs by CLSI disc diffusion method
Assay type: functional
Conditions: not given
Procedure, shortened: as §1

| Structure (SMILES) | diameter of the inhibition zone (DIZ) [mm] |
| --- | --- |
| C[Si]1(C)OB(O)c2ccccc21 | 14 |

Test system: Candida parapsilosis
Assay: Antifungal activity against Candida parapsilosis ATCC 22019 assessed as decrease in fungal cell growth at 0.78 to 12.5 mg/L incubated for 24 hrs by CLSI broth dilution method
Assay type: functional
Conditions: Lodderomyces parapsilosis, ATCC 22019, 24 h
Procedure, shortened: (§4)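 Yeast broth dilution in RPMI 1640 with 2% glucose, compounds in DMSO. Yeasts pre-grown on Sabouraud dextrose agar. Growth read after 35 °C, 24 h.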

| MIC [µg/mL] | Structure (SMILES) |
| --- | --- |
| 25 (≈ 140 µM) | C[Si]1(C)OB(O)c2ccccc21 |

Test system: Serratia marcescens
Conditions: ATCC 13880

| Structure (SMILES) | DIZ |
| --- | --- |
| C[Si]1(C)OB(O)c2ccccc21 | inactive |

Test system: Pichia kudriavzevii
Assay: Antifungal activity against Candida krusei ATCC 6258 assessed as diameter of zone inhibition incubated for 24 hrs by CLSI disc diffusion method
Assay type: functional
Conditions: not given
Procedure, shortened: (§5)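 Yeast disc diffusion on Mueller-Hinton agar supplemented with 2% glucose and 0.5 mg/L methylene blue. Compounds in DMSO. Yeasts subcultured on Sabouraud dextrose agar before testing. Zones read after 35 °C, 24 h.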

| Structure (SMILES) | diameter of the inhibition zone (DIZ) |
| --- | --- |
| C[Si]1(C)OB(O)c2ccccc21 | inactive |

Test system: Serratia marcescens
Assay: Antibacterial activity against Serratia marcescens ATCC 13880 measured after 18 hrs by CLSI broth dilution method
Assay type: functional
Conditions: ATCC 13880, 18 h
Procedure, shortened: as §2

| MIC [µg/mL] | Structure (SMILES) |
| --- | --- |
| > 200 | C[Si]1(C)OB(O)c2ccccc21 |

Test system: Escherichia coli
Assay: Antibacterial activity against Escherichia coli ATCC 25922 assessed as diameter of zone inhibition measured after 18 hrs by CLSI disc diffusion method
Assay type: functional
Conditions: not given
Procedure, shortened: as §1

| Structure (SMILES) | diameter of the inhibition zone (DIZ) |
| --- | --- |
| C[Si]1(C)OB(O)c2ccccc21 | inactive |

Test system: Candida albicans
Assay: Antifungal activity against Candida albicans ATCC 90028 assessed as diameter of zone inhibition incubated for 24 hrs by CLSI disc diffusion method
Assay type: functional
Conditions: not given
Procedure, shortened: as §5

| Structure (SMILES) | diameter of the inhibition zone (DIZ) |
| --- | --- |
| C[Si]1(C)OB(O)c2ccccc21 | inactive |

Test system: Acinetobacter baumannii
Assay: Antibacterial activity against Acinetobacter baumannii ATCC 19606 measured after 18 hrs by CLSI broth dilution method
Assay type: functional
Conditions: ATCC 19606, 18 h
Procedure, shortened: as §2

| MIC [µg/mL] | Structure (SMILES) |
| --- | --- |
| > 200 | C[Si]1(C)OB(O)c2ccccc21 |

Test system: Klebsiella pneumoniae
Conditions: ATCC 13883

| Structure (SMILES) | DIZ |
| --- | --- |
| C[Si]1(C)OB(O)c2ccccc21 | inactive |

Test system: Bordetella bronchiseptica
Assay: Antibacterial activity against Bordetella bronchiseptica ATCC 4617 assessed as diameter of zone inhibition measured after 18 hrs by CLSI disc diffusion method
Assay type: functional
Conditions: not given
Procedure, shortened: as §1

| Structure (SMILES) | diameter of the inhibition zone (DIZ) |
| --- | --- |
| C[Si]1(C)OB(O)c2ccccc21 | inactive |

Test system: Enterococcus faecalis
Assay: Antibacterial activity against Enterococcus faecalis ATCC 29212 assessed as diameter of zone inhibition measured after 18 hrs by CLSI disc diffusion method
Assay type: functional
Conditions: not given
Procedure, shortened: as §1

| Structure (SMILES) | diameter of the inhibition zone (DIZ) |
| --- | --- |
| C[Si]1(C)OB(O)c2ccccc21 | inactive |

Test system: Stenotrophomonas maltophilia
Assay: Antibacterial activity against Stenotrophomonas maltophilia ATCC 13637 assessed as fold reduction of MIC in presence of efflux pump inhibitor PAbetaN incubated for 18 hrs by broth microdilution method
Assay type: functional
Conditions: not given
Procedure, shortened: as §3

| Structure (SMILES) | fold change (FC) |
| --- | --- |
| C[Si]1(C)OB(O)c2ccccc21 | 8 |

Test system: Stenotrophomonas maltophilia
Assay: Antibacterial activity against Stenotrophomonas maltophilia ATCC 13637 measured after 18 hrs by CLSI broth dilution method
Assay type: functional
Conditions: ATCC 13637, 18 h
Procedure, shortened: as §2

| MIC [µg/mL] | Structure (SMILES) |
| --- | --- |
| > 200 | C[Si]1(C)OB(O)c2ccccc21 |

Test system: Burkholderia cepacia
Assay: Antibacterial activity against Burkholderia cepacia ATCC 25416 assessed as diameter of zone inhibition measured after 18 hrs by CLSI disc diffusion method
Assay type: functional
Conditions: not given
Procedure, shortened: as §1

| Structure (SMILES) | diameter of the inhibition zone (DIZ) |
| --- | --- |
| C[Si]1(C)OB(O)c2ccccc21 | inactive |

Test system: Meyerozyma guilliermondii
Assay: Antifungal activity against Candida guilliermondii IBA 155 assessed as diameter of zone inhibition incubated for 24 hrs by CLSI disc diffusion method
Assay type: functional
Conditions: not given
Procedure, shortened: as §5

| Structure (SMILES) | diameter of the inhibition zone (DIZ) [mm] |
| --- | --- |
| C[Si]1(C)OB(O)c2ccccc21 | 12 |

Test system: not listed separately
Assay: Dissociation constant, pKa1 of compound in 0.1 M NaOH by potentiometric analysis
Assay type: physicochemical
Conditions: not given

| pKa | Structure (SMILES) |
| --- | --- |
| 7.9 | C[Si]1(C)OB(O)c2ccccc21 |

Test system: Staphylococcus aureus
Assay: Antibacterial activity against Staphylococcus aureus ATCC 6538P measured after 18 hrs by CLSI broth dilution method
Assay type: functional
Conditions: not given
Procedure, shortened: as §2

| MIC [µg/mL] | Structure (SMILES) |
| --- | --- |
| 200 (≈ 1120 µM) | C[Si]1(C)OB(O)c2ccccc21 |

Test system: Candida tropicalis
Assay: Antifungal activity against Candida tropicalis IBA 171 assessed as diameter of zone inhibition incubated for 24 hrs by CLSI disc diffusion method
Assay type: functional
Conditions: not given
Procedure, shortened: as §5

| Structure (SMILES) | diameter of the inhibition zone (DIZ) |
| --- | --- |
| C[Si]1(C)OB(O)c2ccccc21 | inactive |

Test system: Enterobacter cloacae
Assay: Antibacterial activity against Enterobacter cloacae DSM 6234 measured after 18 hrs by CLSI broth dilution method
Assay type: functional
Conditions: DSM 6234, 18 h
Procedure, shortened: as §2

| MIC [µg/mL] | Structure (SMILES) |
| --- | --- |
| > 200 | C[Si]1(C)OB(O)c2ccccc21 |

Test system: Staphylococcus epidermidis
Assay: Antibacterial activity against Staphylococcus epidermidis ATCC 12228 assessed as diameter of zone inhibition measured after 18 hrs by CLSI disc diffusion method
Assay type: functional
Conditions: not given
Procedure, shortened: as §1

| Structure (SMILES) | diameter of the inhibition zone (DIZ) [mm] |
| --- | --- |
| C[Si]1(C)OB(O)c2ccccc21 | 28 |

Test system: Escherichia coli
Assay: Antibacterial activity against Escherichia coli ATCC 25922 assessed as fold reduction of MIC in presence of efflux pump inhibitor PAbetaN incubated for 18 hrs by CLSI broth microdilution method
Assay type: functional
Conditions: not given
Procedure, shortened: as §3

| Structure (SMILES) | fold change (FC) |
| --- | --- |
| C[Si]1(C)OB(O)c2ccccc21 | 4 |

Test system: Proteus mirabilis
Assay: Antibacterial activity against Proteus mirabilis ATCC 12453 assessed as fold reduction of MIC in presence of efflux pump inhibitor PAbetaN incubated for 18 hrs by broth microdilution method
Assay type: functional
Conditions: not given
Procedure, shortened: as §3

| Structure (SMILES) | fold change (FC) |
| --- | --- |
| C[Si]1(C)OB(O)c2ccccc21 | 0 |

Test system: Pseudomonas aeruginosa
Assay: Antibacterial activity against Pseudomonas aeruginosa ATCC 27853 measured after 18 hrs by CLSI broth dilution method
Assay type: functional
Conditions: ATCC 27853, 18 h
Procedure, shortened: as §2

| MIC [µg/mL] | Structure (SMILES) |
| --- | --- |
| > 200 | C[Si]1(C)OB(O)c2ccccc21 |

Test system: Burkholderia cepacia
Assay: Antibacterial activity against Burkholderia cepacia ATCC 25416 measured after 18 hrs by CLSI broth dilution method
Assay type: functional
Conditions: ATCC 25416, 18 h
Procedure, shortened: as §2

| MIC [µg/mL] | Structure (SMILES) |
| --- | --- |
| 200 (≈ 1120 µM) | C[Si]1(C)OB(O)c2ccccc21 |

Test system: Staphylococcus aureus
Assay: Antibacterial activity against Staphylococcus aureus ATCC 6538P assessed as diameter of zone inhibition measured after 18 hrs by CLSI disc diffusion method
Assay type: functional
Conditions: not given
Procedure, shortened: as §1

| Structure (SMILES) | diameter of the inhibition zone (DIZ) |
| --- | --- |
| C[Si]1(C)OB(O)c2ccccc21 | inactive |

Test system: Enterococcus faecium
Assay: Antibacterial activity against Enterococcus faecium ATCC 6057 measured after 18 hrs by CLSI broth dilution method
Assay type: functional
Conditions: ATCC 6057, 18 h
Procedure, shortened: as §2

| MIC [µg/mL] | Structure (SMILES) |
| --- | --- |
| 200 (≈ 1120 µM) | C[Si]1(C)OB(O)c2ccccc21 |

Test system: Candida parapsilosis
Assay: Antifungal activity against Candida parapsilosis ATCC 22019 assessed as diameter of zone inhibition incubated for 24 hrs by CLSI disc diffusion method
Assay type: functional
Conditions: not given
Procedure, shortened: as §5

| Structure (SMILES) | diameter of the inhibition zone (DIZ) [mm] |
| --- | --- |
| C[Si]1(C)OB(O)c2ccccc21 | 11 |

Test system: Meyerozyma guilliermondii
Assay: Antifungal activity against Candida guilliermondii IBA 155 assessed as decrease in fungal cell growth at 0.78 to 12.5 mg/L incubated for 24 hrs by CLSI broth dilution method
Assay type: functional
Conditions: IBA 155, 24 h
Procedure, shortened: as §4

| MIC [µg/mL] | Structure (SMILES) |
| --- | --- |
| 25 (≈ 140 µM) | C[Si]1(C)OB(O)c2ccccc21 |
